# High-throughput results as filed in PubChem.
# In the library only some 1.7% were active in any assay of this set; here they are far more common.
# Myeloid diff MLP: induction of myeloid progenitor differentiation, primary screen, cell-based, flow cytometry, MLPCN library; ER-HoxA9 myeloid progenitors, lysozyme-GFP differentiation; calls only at 10 µM; 360,000 compounds, 1% hits;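 active = normalized GFP-positive differentiation at or above the plate's own cutoff, the solvent-only control mean plus 3 SD; inconclusive = no clear call, values can overlap the other calls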;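 note: cells exposed to compound for four days before flow analysis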
# T cell modulator: modulators of CD8 T cell-vesicle binding, primary screen, mouse 2C CD8+ T cells, flow cytometry; 2C CD8+ T cell-vesicle binding; stronger effect = lower value; response (vesicle binding), % at 7 µM; 330,000 compounds, 0.068% hits; AID 2052, 2009;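 active = response, share of CD8 T cells binding vesicles, and their 90th percentile fluorescence all below set limits, cut at about 80% in these data, passing the limit was not always enough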;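 note: values below 100% mean blocked vesicle binding to the CD8+ T cells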
#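 incubation = binding step 1.5 h, 37 °C, antibody labelling 20 min, ice | test system = 2C mouse CD8+ T cells | read-out basis = percent CD8+ FL2 mean versus row control | controls = Peptide-free naked vesicles (low) and QL9 vesicles with 0.7% DMSO vehicle (high) | detection = flow cytometry of vesicle-bound cells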
# DSG3 Ab inh: inhibitors of pemphigus antibody binding to DSG3, primary screen, biochemical, bead-based, flow cytometry, scFv-GFP; Desmoglein-3 (Homo sapiens), P32926; binding (percent of control), % at 10 µM; 310,000 compounds, 0.48% hits; AID 588358, 2011; DSG3-coupled beads, scFv-anti-DSG3-GFP binding; stronger effect = lower value;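 active = binding more than 3 SD below its plate's average and above zero; inconclusive = below that plate limit but binding exactly zero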
# Target sequence (P32926 whole entry, looked up): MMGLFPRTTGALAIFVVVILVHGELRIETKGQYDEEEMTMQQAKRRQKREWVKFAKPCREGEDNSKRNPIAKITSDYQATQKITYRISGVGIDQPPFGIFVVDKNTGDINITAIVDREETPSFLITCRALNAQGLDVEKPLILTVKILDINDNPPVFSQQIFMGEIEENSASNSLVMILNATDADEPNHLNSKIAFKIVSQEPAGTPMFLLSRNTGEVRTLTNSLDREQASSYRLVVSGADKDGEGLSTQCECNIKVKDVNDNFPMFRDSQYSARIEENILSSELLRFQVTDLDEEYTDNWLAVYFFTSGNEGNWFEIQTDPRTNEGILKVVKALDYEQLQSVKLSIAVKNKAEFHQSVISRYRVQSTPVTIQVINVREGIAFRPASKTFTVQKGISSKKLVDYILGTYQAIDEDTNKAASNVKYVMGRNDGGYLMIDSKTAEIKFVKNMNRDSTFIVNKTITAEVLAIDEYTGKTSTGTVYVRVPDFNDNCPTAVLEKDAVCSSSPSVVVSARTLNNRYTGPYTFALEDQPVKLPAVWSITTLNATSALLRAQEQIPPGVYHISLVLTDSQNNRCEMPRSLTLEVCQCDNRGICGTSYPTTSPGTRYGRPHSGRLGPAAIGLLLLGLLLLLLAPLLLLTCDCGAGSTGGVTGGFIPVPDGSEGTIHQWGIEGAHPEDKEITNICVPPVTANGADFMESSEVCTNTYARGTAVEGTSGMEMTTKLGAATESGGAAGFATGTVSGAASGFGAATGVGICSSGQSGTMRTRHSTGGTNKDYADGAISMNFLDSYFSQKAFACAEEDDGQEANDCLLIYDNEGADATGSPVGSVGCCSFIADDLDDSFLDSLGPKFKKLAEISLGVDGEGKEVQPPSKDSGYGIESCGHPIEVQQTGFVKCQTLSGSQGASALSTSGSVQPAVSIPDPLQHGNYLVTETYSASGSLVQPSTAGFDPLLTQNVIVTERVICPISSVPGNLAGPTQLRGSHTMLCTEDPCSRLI
# Vif imaging: HIV Vif self-association inhibitors, primary screen, imaging, HEK293T, single point. HEK293T cells, Vif self-association by quenched fluorescence, 24 h. inhibition, % at 7.49 µM. 340,000 compounds, 0.35% hits. AID 602346, 2012; in the data active = inhibition above about 50%, passing the limit was not always enough; inconclusive = no clear call, values can overlap the other calls; inactive = below about 31%
# Myeloid diff: inducers of myeloid progenitor differentiation, confirmation, cell-based, GFP/Mac1 flow cytometry, cherry pick 01. shares compounds with Myeloid diff MLP. ER-HoxA9 myeloid progenitors, GFP/Mac1 double-positive flow. calls only. 2,300 compounds, 2% hits;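 active = share of green or green-and-red cells above 9 and 9% in run 1 or 4 and 3% in run 2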
# GFP autofluor: compound fluorescence in myeloid differentiation counter-screen | ER-HoxA9 myeloid progenitors, no estrogen, GFP autofluorescence flow cytometry; vehicle wells 0%, positive control 100% | fluorescence response, % (no concentration beside the values) | 2,300 compounds, 7.4% hits | shares compounds with Myeloid diff MLP | AID 651707;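 active = over 5% cells positive for green fluorescent reporter, or over 2% positive for both it and APC stain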;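 note: range taken on the double positive population between DMSO and positive control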
# * marks the source's active call; other numbers are inactive results; i = inactive; ? = inconclusive; nt = not tested or not shown; + = active, no number; ! = not confirmed by another sample.
SMILES,Myeloid diff MLP,T cell modulator,DSG3 Ab inh,Vif imaging,Myeloid diff,GFP autofluor
COc1ccc(-c2ccc(C(=O)NCc3ccc(N4CCN(C)CC4)cc3)c3occc23)c(C)c1,+,nt,nt,-21,i,0
COc1ccc2cc(C#N)c(SCC(=O)NNC(=O)Cc3ccccc3)nc2c1,i,396,97,-9,nt,nt
COc1ccc(C(=O)N[C@H](C(=O)Nc2cccc(S(=O)(=O)N3CCOCC3)c2)C(C)C)cc1,+,nt,105,2,i,0
C[C@H](CO)N1C[C@H](C)[C@@H](CN(C)S(=O)(=O)c2ccc(F)cc2)Oc2ccc(NC(=O)C3CCCCC3)cc2C1=O,i,358,105,-4,i,0
CCN(CC)CCN(C(=O)c1ccc(N2C(=O)CCC2=O)cc1)c1nc2cc3c(cc2s1)OCCO3,+,56,98,-9,i,0
COC(=O)c1ccc(C2C(C(C)=O)=C(O)C(=O)N2CCO)cc1 (configuration not stated),i,319,110,5,i,1
COc1ccccc1NS(=O)(=O)c1cc(NC(=O)Cc2n[nH]c(=O)c3ccccc23)ccc1Cl,i,62,118,-17,i,0
COCCOC(=O)c1c(C)oc2ccc(NS(=O)(=O)c3cccs3)cc12,nt,347,107,0,nt,nt
O=C1CC(C(=O)N(CC2CCCO2)C(C(=O)NC2CCCCC2)c2ccncc2)CS1 (configuration not stated),i,452,91,4,nt,nt
NS(=O)(=O)c1ccc(N/N=C/c2cn(-c3ccccc3)nc2-c2ccccc2)c([N+](=O)[O-])c1,i,150,85,-1,nt,nt
N#Cc1ccc(-c2csc(NC(=O)/C=C/c3cccs3)n2)cc1,+,238,93,-4,i,0
COc1ccc(C(=O)C[n+]2cccc3cc(C)ccc32)cc1,i,247,150,16,i,42*
Cc1cc(C)nc(SCC(=O)NN=Cc2ccc(C)o2)n1,i,331,nt,2,nt,nt
COc1ccc(CC(=O)Nc2nc(-c3cc(OC)ccc3OC)cs2)cc1,i,423,111,-38,nt,nt
Cc1cc(C(=O)O)c(CCCN)s1,i,340,94,-10,i,0
CCCCNC(=O)C1(C)CCN1Cc1cc(C)ccc1C (configuration not stated),i,nt,nt,-2,nt,nt
CCc1nc2ccc(C(=O)N3CCN(S(=O)(=O)CC)CC3)cn2c1N(C)C(=O)c1cccc(OC)c1,i,nt,nt,10,nt,nt
COc1cc(C(=O)NCCc2ccc3c(c2)OCCO3)ccc1OCC(=O)N1CCOCC1,i,542,108,1,nt,nt
COc1ccccc1-c1cccc(-c2nc(C(=O)N3CCCCC3)cc3c2[C@@H](CCO)N(S(=O)C(C)(C)C)C3)c1 (some centres not stated),i,nt,nt,nt,nt,nt
OC1NC(=S)N(c2ccccc2)C1O (configuration not stated),i,319,102,-3,nt,nt
CC1CC(C)CN(c2ncc3c(n2)CC(c2ccccc2)CC3=O)C1 (configuration not stated),+,689,72*,17,i,0
CCCC(=O)Nc1c(-c2ccccc2)[nH][nH]c1=O,i,nt,nt,-2,nt,nt
COc1ccc2cc(CN(CC3CCCO3)S(=O)(=O)c3ccccc3)c(=O)[nH]c2c1 (configuration not stated),+,601,103,13,i,0
COc1cccc(NC(=O)CN(C)C(=O)CCNC(=O)c2ccc(Br)cc2)c1,i,934,102,4,nt,nt
CCCCCCc1cc2cc(-c3nnc(-c4cc(OC)c(OC)c(OC)c4)o3)c(=O)oc2cc1O,nt,452,nt,nt,nt,nt
SMILES,Myeloid diff MLP,T cell modulator,DSG3 Ab inh,Vif imaging,Myeloid diff,GFP autofluor
CCOc1ccccc1CSc1nc2ccccc2[nH]1,i,375,103,nt,i,0
CCOc1ccccc1OC(=O)c1ccco1,i,369,nt,5,i,1
Nc1ccc2nc(-c3ccccc3)c(-c3ccccc3)nc2c1,i,i,128,-14,nt,nt
COc1cc(C)nc(NS(=O)(=O)c2ccc(C)cc2)n1,i,259,?,-2,i,0
Cc1ccc(C(=O)Nc2nnc([C@H]3C[C@H](O)[C@@H](CO)O3)s2)cc1,i,nt,nt,12,nt,nt
CCC(=O)N1CCC1(C)C(=O)Nc1cc(OC)ccc1OC (configuration not stated),i,nt,nt,17,nt,nt
CCCCCCSc1ccc(-c2nc3cnccn3c2NC2CCCCC2)cc1,i,nt,nt,nt,i,18*
Cc1ccc(/C=N/NC(=O)c2cc3c(s2)CCCC3)o1,i,492,nt,-2,i,0
O=C(Nc1ccc(F)cc1)N[C@H]1CC[C@H](CCNS(=O)(=O)c2cccc(Cl)c2)O[C@@H]1CO,i,nt,nt,nt,nt,nt
C[C@H](CO)N1C[C@H](C)[C@H](CN(C)C(=O)Nc2ccc(C(F)(F)F)cc2)Oc2ncc(Br)cc2C1=O,i,nt,99,-4,nt,nt
COC(=O)c1cc2ccccc2c([N+](=O)[O-])c1O,i,nt,92,4,nt,nt
N=C(N)SCc1nc2ccccc2c(=O)n1-c1ccccc1,+!,396,104,-1,i,2
CCn1nc(C(=O)OCC(=O)Nc2nc(-c3ccc(OC)cc3)cs2)c2ccccc2c1=O,+,587,91,18,i,0
CN1C(=O)[C@H]2[C@@H](c3ccc(C(F)(F)F)cc3)N[C@]3(CCCN(Cc4ccco4)C3=O)[C@H]2C1=O,i,nt,113,-3,nt,nt
Cc1cc(/C=C(\C#N)C(=O)O)c(C)n1CC(C)C,+,541,90,0,i,1
O=C(NCCN1CCOCC1)N1CCOCC1,i,365,105,7,i,0
CCOC(=O)c1c(N)sc2c1CCC(C)C2 (configuration not stated),+,162,115,-9,i,1
CC(=O)N1N=C(c2ccc(C)cc2)CC1c1ccc2c(c1)OCO2 (configuration not stated),i,449,nt,3,nt,nt
O=C(Nc1ccc(OC(F)(F)F)cc1)C1CCCN(C(=O)c2ccc(Cl)cc2)C1 (configuration not stated),i,429,nt,-2,nt,nt
Cc1cc2cc(CNS(=O)(=O)c3ccc4ccccc4c3)ccc2n1C,i,764,83,-8,nt,nt
O=S(=O)(c1ccc2c(c1)OCCO2)N1CCN(c2nc3ccccc3s2)CC1,i,654,119,-7,i,0
CCC(C)NC(=O)c1ccc2nc(Cc3ccc(OC)cc3)oc2c1 (configuration not stated),i,211,117,1,nt,nt
COC(=O)COc1ccc(S(=O)(=O)Nc2ccc3c(c2)OCO3)cc1,i,394,81,20,nt,nt
Cc1cn(CC(=O)N2CCN(c3ccccn3)CC2)c(=O)[nH]c1=O,i,nt,92,-5,nt,nt
O=C1NC(Cc2ccc(O)cc2)c2nc3cc(F)ccc3c(=O)n2-c2cc3ccccc3cc21 (configuration not stated),i,nt,nt,9,nt,nt
CN(c1ccc(C(=O)N/N=C/c2cccc([N+](=O)[O-])c2)cc1)S(=O)(=O)c1ccccc1,i,225,nt,-42,i,0
